# According to ChEMBL document CHEMBL4689842, “EUbOPEN Chemogenomics Library wave 1” (2021):
# Tested on: Fibroblast
# Assay: Multiplex assay against human fibroblast
# Format: toxicity, cell-based
# Procedure, shortened: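 Four dyes were applied at seeding to live cells: Hoechst33342, BioTracker Green Microtubule Cytoskeleton Dye, MitoTracker Red and Annexin V Alexa Fluor 680. Imaging after compound addition used a CQ1 microscope at 37°C and 5% CO2. CellPathfinder machine-learning gating then sorted cells into Hoechst high-intensity objects or normal cells, normal cells into healthy, pyknosed or fragmented nuclei, and pyknosed cells into mitotic or apoptotic, with tubulin, mitochondrial-mass and membrane-permeability phenotypes given as per cents of healthy-nucleus cells.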
# [1] = 12 h, 1 µM, compound concentration 1 uM, replicate 1
# [2] = 12 h, 1 µM, compound concentration 1 uM, replicate 2
# [3] = 12 h, 10 µM, compound concentration 10 uM, replicate 1
# [4] = 12 h, 10 µM, compound concentration 10 uM, replicate 2
# [5] = 24 h, 1 µM, compound concentration 1 uM, replicate 1
# [6] = 24 h, 1 µM, compound concentration 1 uM, replicate 2
# [7] = 24 h, 10 µM, compound concentration 10 uM, replicate 1
# [8] = 24 h, 10 µM, compound concentration 10 uM, replicate 2
# [9] = 48 h, 1 µM, compound concentration 1 uM, replicate 1
# [10] = 48 h, 1 µM, compound concentration 1 uM, replicate 2
# [11] = 48 h, 10 µM, compound concentration 10 uM, replicate 1
# [12] = 48 h, 10 µM, compound concentration 10 uM, replicate 2
compound,measurement,setting,value
COc1cc(-n2cnc3cc(-c4ccc(Cl)cc4)sc3c2=O)ccc1OCCN1CCCC1,Population Apoptotic (%),[1],52%
same,Population Fragmented Nuclei (%),[1],32%
same,Population Healthy Nuclei (%),[1],49%
same,Population Hoechst High Intensity Objects (%),[1],13%
same,Population Membrane Permeable-Phenotype (%),[1],23%
same,Population Mitochondria Different-Phenotype (%),[1],13%
same,Population Mitotic Cells (%),[1],47%
same,Population Normal (%),[1],86%
same,Population Pyknosed Nuclei (%),[1],18%
same,Population Tubulin-Different-Phenotype (%),[1],38%
same,Total Cell Count,[1],121
same,Population Apoptotic (%),[2],71%
same,Population Fragmented Nuclei (%),[2],11%
same,Population Healthy Nuclei (%),[2],77%
same,Population Hoechst High Intensity Objects (%),[2],16%
same,Population Membrane Permeable-Phenotype (%),[2],10%
same,Population Mitochondria Different-Phenotype (%),[2],44%
same,Population Mitotic Cells (%),[2],28%
same,Population Normal (%),[2],84%
same,Population Pyknosed Nuclei (%),[2],11%
same,Population Tubulin-Different-Phenotype (%),[2],34%
same,Total Cell Count,[2],78
same,Population Apoptotic (%),[3],62%
same,Population Fragmented Nuclei (%),[3],33%
same,Population Healthy Nuclei (%),[3],26%
same,Population Hoechst High Intensity Objects (%),[3],14%
same,Population Membrane Permeable-Phenotype (%),[3],21%
same,Population Mitochondria Different-Phenotype (%),[3],53%
same,Population Mitotic Cells (%),[3],37%
same,Population Normal (%),[3],85%
same,Population Pyknosed Nuclei (%),[3],40%
same,Population Tubulin-Different-Phenotype (%),[3],87%
same,Total Cell Count,[3],141
same,Population Apoptotic (%),[4],26%
same,Population Fragmented Nuclei (%),[4],22%
same,Population Healthy Nuclei (%),[4],57%
same,Population Hoechst High Intensity Objects (%),[4],8%
same,Population Membrane Permeable-Phenotype (%),[4],34%
same,Population Mitochondria Different-Phenotype (%),[4],93%
same,Population Mitotic Cells (%),[4],73%
same,Population Normal (%),[4],91%
same,Population Pyknosed Nuclei (%),[4],19%
same,Population Tubulin-Different-Phenotype (%),[4],97%
same,Total Cell Count,[4],75
same,Population Apoptotic (%),[5],38%
same,Population Fragmented Nuclei (%),[5],36%
same,Population Healthy Nuclei (%),[5],47%
same,Population Hoechst High Intensity Objects (%),[5],17%
same,Population Membrane Permeable-Phenotype (%),[5],17%
same,Population Mitochondria Different-Phenotype (%),[5],5%
same,Population Mitotic Cells (%),[5],61%
same,Population Normal (%),[5],82%
same,Population Pyknosed Nuclei (%),[5],15%
same,Population Tubulin-Different-Phenotype (%),[5],32%
same,Total Cell Count,[5],142
same,Population Apoptotic (%),[6],62%
same,Population Fragmented Nuclei (%),[6],16%
same,Population Healthy Nuclei (%),[6],71%
same,Population Hoechst High Intensity Objects (%),[6],10%
same,Population Membrane Permeable-Phenotype (%),[6],6%
same,Population Mitochondria Different-Phenotype (%),[6],25%
same,Population Mitotic Cells (%),[6],37%
same,Population Normal (%),[6],89%
same,Population Pyknosed Nuclei (%),[6],12%
same,Population Tubulin-Different-Phenotype (%),[6],21%
same,Total Cell Count,[6],83
same,Population Apoptotic (%),[7],92%
same,Population Fragmented Nuclei (%),[7],32%
same,Population Healthy Nuclei (%),[7],15%
same,Population Hoechst High Intensity Objects (%),[7],16%
same,Population Membrane Permeable-Phenotype (%),[7],25%
same,Population Mitochondria Different-Phenotype (%),[7],43%
same,Population Mitotic Cells (%),[7],7%
same,Population Normal (%),[7],83%
same,Population Pyknosed Nuclei (%),[7],51%
same,Population Tubulin-Different-Phenotype (%),[7],93%
same,Total Cell Count,[7],125
same,Population Apoptotic (%),[8],47%
same,Population Fragmented Nuclei (%),[8],24%
same,Population Healthy Nuclei (%),[8],52%
same,Population Hoechst High Intensity Objects (%),[8],14%
same,Population Membrane Permeable-Phenotype (%),[8],42%
same,Population Mitochondria Different-Phenotype (%),[8],89%
same,Population Mitotic Cells (%),[8],52%
same,Population Normal (%),[8],85%
same,Population Pyknosed Nuclei (%),[8],23%
same,Population Tubulin-Different-Phenotype (%),[8],81%
same,Total Cell Count,[8],74
same,Population Apoptotic (%),[9],81%
same,Population Fragmented Nuclei (%),[9],39%
same,Population Healthy Nuclei (%),[9],48%
same,Population Hoechst High Intensity Objects (%),[9],18%
same,Population Membrane Permeable-Phenotype (%),[9],9%
same,Population Mitochondria Different-Phenotype (%),[9],4%
same,Population Mitotic Cells (%),[9],18%
same,Population Normal (%),[9],81%
same,Population Pyknosed Nuclei (%),[9],11%
same,Population Tubulin-Different-Phenotype (%),[9],22%
same,Total Cell Count,[9],166
same,Population Apoptotic (%),[10],33%
same,Population Fragmented Nuclei (%),[10],36%
same,Population Healthy Nuclei (%),[10],61%
same,Population Hoechst High Intensity Objects (%),[10],15%
same,Population Membrane Permeable-Phenotype (%),[10],16%
same,Population Mitochondria Different-Phenotype (%),[10],3%
same,Population Mitotic Cells (%),[10],66%
same,Population Normal (%),[10],84%
same,Population Pyknosed Nuclei (%),[10],2%
same,Population Tubulin-Different-Phenotype (%),[10],51%
same,Total Cell Count,[10],160
same,Population Apoptotic (%),[11],93%
same,Population Fragmented Nuclei (%),[11],52%
same,Population Healthy Nuclei (%),[11],26%
same,Population Hoechst High Intensity Objects (%),[11],37%
same,Population Membrane Permeable-Phenotype (%),[11],23%
same,Population Mitochondria Different-Phenotype (%),[11],47%
same,Population Mitotic Cells (%),[11],6%
same,Population Normal (%),[11],62%
same,Population Pyknosed Nuclei (%),[11],20%
same,Population Tubulin-Different-Phenotype (%),[11],85%
same,Total Cell Count,[11],124
same,Population Apoptotic (%),[12],63%
same,Population Fragmented Nuclei (%),[12],36%
same,Population Healthy Nuclei (%),[12],53%
same,Population Hoechst High Intensity Objects (%),[12],32%
same,Population Mitochondria Different-Phenotype (%),[12],30%
same,Population Mitotic Cells (%),[12],36%
same,Population Normal (%),[12],67%
same,Population Pyknosed Nuclei (%),[12],9%
same,Total Cell Count,[12],167
Cl.N#Cc1ccc2[nH]cc(CCCCN3CCN(c4ccc5oc(C(N)=O)cc5c4)CC3)c2c1 [VILAZODONE HYDROCHLORIDE],Population Apoptotic (%),[1],75%
same,Population Fragmented Nuclei (%),[1],38%
same,Population Healthy Nuclei (%),[1],22%
same,Population Hoechst High Intensity Objects (%),[1],19%
same,Population Membrane Permeable-Phenotype (%),[1],28%
same,Population Mitochondria Different-Phenotype (%),[1],9%
same,Population Mitotic Cells (%),[1],25%
same,Population Normal (%),[1],80%
same,Population Pyknosed Nuclei (%),[1],38%
same,Population Tubulin-Different-Phenotype (%),[1],47%
same,Total Cell Count,[1],116
same,Population Apoptotic (%),[2],27%
same,Population Fragmented Nuclei (%),[2],14%
same,Population Healthy Nuclei (%),[2],70%
same,Population Hoechst High Intensity Objects (%),[2],2%
same,Population Membrane Permeable-Phenotype (%),[2],6%
same,Population Mitochondria Different-Phenotype (%),[2],30%
same,Population Mitotic Cells (%),[2],72%
same,Population Normal (%),[2],97%
same,Population Pyknosed Nuclei (%),[2],15%
same,Population Tubulin-Different-Phenotype (%),[2],18%
same,Total Cell Count,[2],50
same,Population Apoptotic (%),[3],69%
same,Population Fragmented Nuclei (%),[3],19%
same,Population Healthy Nuclei (%),[3],18%
same,Population Hoechst High Intensity Objects (%),[3],35%
same,Population Membrane Permeable-Phenotype (%),[3],17%
same,Population Mitochondria Different-Phenotype (%),[3],21%
same,Population Mitotic Cells (%),[3],30%
same,Population Normal (%),[3],64%
same,Population Pyknosed Nuclei (%),[3],62%
same,Population Tubulin-Different-Phenotype (%),[3],52%
same,Total Cell Count,[3],197
same,Population Apoptotic (%),[4],67%
same,Population Fragmented Nuclei (%),[4],20%
same,Population Healthy Nuclei (%),[4],14%
same,Population Hoechst High Intensity Objects (%),[4],10%
same,Population Membrane Permeable-Phenotype (%),[4],38%
same,Population Mitochondria Different-Phenotype (%),[4],46%
same,Population Mitotic Cells (%),[4],32%
same,Population Normal (%),[4],89%
same,Population Pyknosed Nuclei (%),[4],64%
same,Population Tubulin-Different-Phenotype (%),[4],92%
same,Total Cell Count,[4],72
same,Population Apoptotic (%),[5],63%
same,Population Fragmented Nuclei (%),[5],32%
same,Population Healthy Nuclei (%),[5],42%
same,Population Hoechst High Intensity Objects (%),[5],25%
same,Population Membrane Permeable-Phenotype (%),[5],21%
same,Population Mitochondria Different-Phenotype (%),[5],8%
same,Population Mitotic Cells (%),[5],36%
same,Population Normal (%),[5],74%
same,Population Pyknosed Nuclei (%),[5],25%
same,Population Tubulin-Different-Phenotype (%),[5],51%
same,Total Cell Count,[5],118
same,Population Apoptotic (%),[6],60%
same,Population Fragmented Nuclei (%),[6],15%
same,Population Healthy Nuclei (%),[6],78%
same,Population Hoechst High Intensity Objects (%),[6],1%
same,Population Membrane Permeable-Phenotype (%),[6],3%
same,Population Mitochondria Different-Phenotype (%),[6],19%
same,Population Mitotic Cells (%),[6],40%
same,Population Normal (%),[6],98%
same,Population Pyknosed Nuclei (%),[6],6%
same,Population Tubulin-Different-Phenotype (%),[6],18%
same,Total Cell Count,[6],54
same,Population Apoptotic (%),[7],66%
same,Population Fragmented Nuclei (%),[7],22%
same,Population Healthy Nuclei (%),[7],23%
same,Population Hoechst High Intensity Objects (%),[7],35%
same,Population Membrane Permeable-Phenotype (%),[7],50%
same,Population Mitochondria Different-Phenotype (%),[7],20%
same,Population Mitotic Cells (%),[7],33%
same,Population Normal (%),[7],64%
same,Population Pyknosed Nuclei (%),[7],53%
same,Population Tubulin-Different-Phenotype (%),[7],50%
same,Total Cell Count,[7],197
same,Population Apoptotic (%),[8],75%
same,Population Fragmented Nuclei (%),[8],31%
same,Population Healthy Nuclei (%),[8],9%
same,Population Hoechst High Intensity Objects (%),[8],18%
same,Population Membrane Permeable-Phenotype (%),[8],30%
same,Population Mitochondria Different-Phenotype (%),[8],90%
same,Population Mitotic Cells (%),[8],24%
same,Population Normal (%),[8],81%
same,Population Pyknosed Nuclei (%),[8],59%
same,Population Tubulin-Different-Phenotype (%),[8],90%
same,Total Cell Count,[8],79
same,Population Apoptotic (%),[9],60%
same,Population Fragmented Nuclei (%),[9],35%
same,Population Healthy Nuclei (%),[9],53%
same,Population Hoechst High Intensity Objects (%),[9],30%
same,Population Mitochondria Different-Phenotype (%),[9],0%
same,Population Mitotic Cells (%),[9],40%
same,Population Normal (%),[9],69%
same,Population Pyknosed Nuclei (%),[9],10%
same,Population Tubulin-Different-Phenotype (%),[9],43%
same,Total Cell Count,[9],136
same,Population Apoptotic (%),[10],33%
same,Population Fragmented Nuclei (%),[10],39%
same,Population Healthy Nuclei (%),[10],57%
same,Population Hoechst High Intensity Objects (%),[10],13%
same,Population Membrane Permeable-Phenotype (%),[10],7%
same,Population Mitochondria Different-Phenotype (%),[10],1%
same,Population Mitotic Cells (%),[10],66%
same,Population Normal (%),[10],86%
same,Population Pyknosed Nuclei (%),[10],2%
same,Population Tubulin-Different-Phenotype (%),[10],64%
same,Total Cell Count,[10],153
same,Population Apoptotic (%),[11],50%
same,Population Fragmented Nuclei (%),[11],22%
same,Population Healthy Nuclei (%),[11],23%
same,Population Hoechst High Intensity Objects (%),[11],38%
same,Population Membrane Permeable-Phenotype (%),[11],51%
same,Population Mitochondria Different-Phenotype (%),[11],21%
same,Population Mitotic Cells (%),[11],50%
same,Population Normal (%),[11],61%
same,Population Pyknosed Nuclei (%),[11],53%
same,Population Tubulin-Different-Phenotype (%),[11],51%
same,Total Cell Count,[11],230
same,Population Apoptotic (%),[12],34%
same,Population Fragmented Nuclei (%),[12],15%
same,Population Healthy Nuclei (%),[12],34%
same,Population Hoechst High Intensity Objects (%),[12],44%
same,Population Membrane Permeable-Phenotype (%),[12],31%
same,Population Mitochondria Different-Phenotype (%),[12],40%
same,Population Mitotic Cells (%),[12],65%
same,Population Normal (%),[12],55%
same,Population Pyknosed Nuclei (%),[12],50%
same,Population Tubulin-Different-Phenotype (%),[12],72%
same,Total Cell Count,[12],247
